What was measured:
Histamine H3 receptor [1] = molecular target: T1, Histamine H3 receptor (Homo sapiens, UniProt Q9Y5N1); assay: Displacement of [3H]UR-P1294 from human H3R receptor expressed in HEK293 cells by radioligand competition binding assay; assay type: cell-based
Histamine H3 receptor [2] = molecular target: T1, Histamine H3 receptor; assay: Binding affinity in Nluc-hH3R assessed in HEK293 cells by NanoBRET binding assay; assay type: cell-based
In short: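 Saturation NanoBRET binding of the fluorescent ligand at live HEK293 cells stably expressing NLuc-hH3R; acceptor/donor BRET ratio; pKd from saturation isotherm; three independent experiments, each in duplicate.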

Histamine H3 receptor [3] = molecular target: T1, Histamine H3 receptor; assay: Binding affinity in Nluc-hH3R assessed in HEK293T cells by NanoBRET binding assay; assay type: cell-based
Histamine H3 receptor [4] = molecular target: T1, Histamine H3 receptor; assay: Binding affinity in Nluc-hH3R assessed as dissociation time constant by NanoBRET binding assay
Histamine H3 receptor [5] = molecular target: T1, Histamine H3 receptor; assay: Inhibition of human H3R expressed in HEK293-A cells assessed as inhibition of imetit-induced Gi2 activation by BRET assay; assay type: cell-based
Homo sapiens [6] = species on record: Homo sapiens; assay: Selectivity ratio of Ki for human H2 receptor to Ki for human H3 receptor
Homo sapiens [7] = species on record: Homo sapiens; assay: Selectivity ratio of Ki for human H4 receptor to Ki for human H3 receptor
Histamine H3 receptor [8] = molecular target: T1, Histamine H3 receptor; assay: Binding affinity to human H3R expressed in HEK293 cells by flow cytometric analysis; assay type: cell-based
Histamine H1 receptor = Histamine H1 receptor (Homo sapiens, UniProt P35367); assay: Displacement of [3H]mepyramine from human H1R receptor expressed in HEK293 cells by radioligand competition binding assay; assay type: cell-based
Histamine H3 receptor [9] = molecular target: T1, Histamine H3 receptor; assay: Binding affinity to human H3 receptor assessed as labeling efficiency by measuring dual color acquisition at 3 nM by microscopy based TIRF assay
Histamine H3 receptor [10] = molecular target: T1, Histamine H3 receptor; assay: Binding affinity in human H3R assessed as association rate constant using confocal microscopy
Histamine H4 receptor = Histamine H4 receptor (Homo sapiens, UniProt Q9H3N8); assay: Displacement of [3H]histamine from human H4R receptor expressed in HEK293 cells by radioligand competition binding assay; assay type: cell-based
Histamine H3 receptor [11] = molecular target: T1, Histamine H3 receptor; assay: Binding affinity in Nluc-hH3R assessed as association rate constant by NanoBRET binding assay
Histamine H3 receptor [12] = molecular target: T1, Histamine H3 receptor; assay: Binding affinity in Nluc-hH3R assessed as association time constant receptor saturated after 15 mins by NanoBRET binding assay
Histamine H3 receptor [13] = molecular target: T1, Histamine H3 receptor; assay: Binding affinity in human H3R assessed as association time constant by confocal microscopy
Histamine H2 receptor = Histamine H2 receptor (Homo sapiens, UniProt P25021); assay: Displacement of [3H]UR-DE25 from human H2R receptor expressed in HEK293 cells by radioligand competition binding assay; assay type: cell-based
Histamine H3 receptor [14] = molecular target: T1, Histamine H3 receptor; assay: Binding affinity in human H3R as assessed as dissociation time constant using confocal microscopy relative to control
Histamine H3 receptor [15] = molecular target: T1, Histamine H3 receptor; assay: Binding affinity in human H3 receptor expressed in HEK293 cells by confocal microscopy; assay type: cell-based
Homo sapiens [16] = species on record: Homo sapiens; assay: Selectivity ratio of Ki for human H1 receptor to Ki for human H3 receptor

T1 sequence (Q9Y5N1 whole entry): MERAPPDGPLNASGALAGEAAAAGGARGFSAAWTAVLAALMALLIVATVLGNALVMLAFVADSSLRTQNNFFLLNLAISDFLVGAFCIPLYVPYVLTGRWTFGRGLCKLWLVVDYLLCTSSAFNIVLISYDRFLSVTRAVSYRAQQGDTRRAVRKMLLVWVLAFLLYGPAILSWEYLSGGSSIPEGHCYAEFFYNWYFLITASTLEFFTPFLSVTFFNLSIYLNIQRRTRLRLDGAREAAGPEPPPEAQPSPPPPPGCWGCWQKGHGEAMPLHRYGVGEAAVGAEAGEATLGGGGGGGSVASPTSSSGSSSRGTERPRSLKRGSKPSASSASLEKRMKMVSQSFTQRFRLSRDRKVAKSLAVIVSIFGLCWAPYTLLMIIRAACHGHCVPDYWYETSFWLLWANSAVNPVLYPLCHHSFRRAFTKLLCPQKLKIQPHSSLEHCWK
Histamine H2 receptor, sequence (P25021 whole entry): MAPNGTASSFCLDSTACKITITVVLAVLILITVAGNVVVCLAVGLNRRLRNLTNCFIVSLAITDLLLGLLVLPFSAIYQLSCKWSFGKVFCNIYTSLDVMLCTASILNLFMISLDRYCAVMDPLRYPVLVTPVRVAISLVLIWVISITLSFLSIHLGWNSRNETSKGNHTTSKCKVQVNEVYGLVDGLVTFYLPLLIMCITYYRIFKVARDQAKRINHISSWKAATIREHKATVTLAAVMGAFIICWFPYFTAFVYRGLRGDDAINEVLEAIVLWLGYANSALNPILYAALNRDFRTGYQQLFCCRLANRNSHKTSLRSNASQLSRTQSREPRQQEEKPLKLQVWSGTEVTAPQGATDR
Histamine H4 receptor, sequence (Q9H3N8 whole entry): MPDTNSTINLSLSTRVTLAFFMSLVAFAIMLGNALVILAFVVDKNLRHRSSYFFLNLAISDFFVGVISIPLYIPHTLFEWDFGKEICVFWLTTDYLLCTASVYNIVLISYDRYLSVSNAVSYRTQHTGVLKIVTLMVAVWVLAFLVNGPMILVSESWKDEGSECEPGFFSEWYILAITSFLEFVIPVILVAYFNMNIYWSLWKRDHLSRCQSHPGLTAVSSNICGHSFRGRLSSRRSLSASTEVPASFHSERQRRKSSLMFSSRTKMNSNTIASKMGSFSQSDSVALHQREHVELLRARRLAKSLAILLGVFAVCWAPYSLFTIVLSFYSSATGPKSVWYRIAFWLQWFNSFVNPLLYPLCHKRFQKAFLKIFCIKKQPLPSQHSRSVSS
Histamine H1 receptor, sequence (P35367 whole entry): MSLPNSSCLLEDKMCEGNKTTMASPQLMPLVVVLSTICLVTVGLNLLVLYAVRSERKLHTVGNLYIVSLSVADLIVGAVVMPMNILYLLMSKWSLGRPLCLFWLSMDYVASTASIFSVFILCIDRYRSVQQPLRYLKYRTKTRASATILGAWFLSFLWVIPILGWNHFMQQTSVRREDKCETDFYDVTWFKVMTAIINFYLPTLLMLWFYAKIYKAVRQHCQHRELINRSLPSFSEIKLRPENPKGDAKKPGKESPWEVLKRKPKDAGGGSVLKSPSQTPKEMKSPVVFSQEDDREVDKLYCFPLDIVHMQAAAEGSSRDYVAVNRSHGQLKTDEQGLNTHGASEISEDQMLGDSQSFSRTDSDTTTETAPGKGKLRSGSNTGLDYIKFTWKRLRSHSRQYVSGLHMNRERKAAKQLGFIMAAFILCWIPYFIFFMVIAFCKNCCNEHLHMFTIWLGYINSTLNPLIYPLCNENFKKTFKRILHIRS

Question: For `CCOC(=O)C1CCN(Cc2ccc(OCCCN3CCCCC3)cc2)CC1`, which Ki (Histamine H3 receptor [1]) is on record?
Answer: 0.275 nM

Question: `CCN1CCN(C(=O)c2ccc(-c3nc4ccccc4s3)s2)CC1` was tested. Which Ki (Histamine H3 receptor [2]) did it give?
Answer: 19.5 nM

Question: What about the Ki (Histamine H3 receptor [3]) of the same molecule?
Answer: 19.5 nM

Question: How did the Ki (Histamine H3 receptor [1]) turn out when `O=C(O)C1CCN(Cc2ccc(OCCCN3CCCCC3)cc2)CC1` was run?
Answer: 1.58 nM

Question: Which Ki (Histamine H3 receptor [1]) does the source give for `NCCOCCOCCOCCNC(=O)C1CCN(Cc2ccc(OCCCN3CCCCC3)cc2)CC1` here?
Answer: 0.398 nM

Question: How did the TIME (Histamine H3 receptor [4]) turn out when `CN(C)c1ccc2c(-c3ccc(C(=O)NCCOCCOCCOCCNC(=O)C4CCN(Cc5ccc(OCCCN6CCCCC6)cc5)CC4)cc3C(=O)[O-])c3ccc(=[N+](C)C)cc-3oc2c1` was run?
Answer: 0.107 h

Question: And the Ki (Histamine H3 receptor [1])?
Answer: 0.302 nM

Question: And the pKb (Histamine H3 receptor [5])?
Answer: 9.04

Question: And the Ratio Ki (Homo sapiens [6])?
Answer: > 100000

Question: What about the Ratio Ki (Homo sapiens [7]) of the same molecule?
Answer: > 100000

Question: What about the Kd (Histamine H3 receptor [8]) of the same molecule?
Answer: 0.195 nM

Question: What about the Ki (Histamine H1 receptor) of the same molecule?
Answer: > 100000 nM

Question: What about the Activity (Histamine H3 receptor [9]) of the same molecule?
Answer: 96.1%

Question: And the Activity (Histamine H3 receptor [10])?
Answer: 0.37 min⁻¹ nM⁻¹

Question: What about the Ki (Histamine H4 receptor) of the same molecule?
Answer: > 100000 nM

Question: What about the Kd (Histamine H3 receptor [2]) of the same molecule?
Answer: 0.158 nM

Question: And the Activity (Histamine H3 receptor [11])?
Answer: 0.71 min⁻¹ nM⁻¹

Question: And the TIME (Histamine H3 receptor [12])?
Answer: 0.0328 h

Question: What about the TIME (Histamine H3 receptor [13]) of the same molecule?
Answer: 0.008 h

Question: What about the Ki (Histamine H2 receptor) of the same molecule?
Answer: > 100000 nM

Question: And the TIME (Histamine H3 receptor [14])?
Answer: 0.0583 h

Question: And the Activity (Histamine H3 receptor [15])?
Answer: 2.13 min⁻¹

Question: And the Ratio Ki (Homo sapiens [16])?
Answer: > 100000

Question: Which Ki (Histamine H3 receptor [2]) does the source give for `N=C(N)SCCc1cnc[nH]1` [IMETIT] here?
Answer: 12.6 nM

Question: What about the Ki (Histamine H3 receptor [3]) of the same molecule?
Answer: 5.01 nM

From ChEMBL document CHEMBL5053495, “A Versatile Sub-Nanomolar Fluorescent Ligand Enables NanoBRET Binding Studies and Single-Molecule Microscopy at the Histamine H3 Receptor” (J Med Chem, 2021)
